Cytotoxicity data for 96 compounds are collected here from ChEMBL document CHEMBL4513216, “Probing the Open Global Health Chemical Diversity Library for Multistage-Active Starting Points for Next-Generation Antimalarials” (ACS Infect Dis, 2020).

The nature of the data set: Toxicity liver stage against HepG2, at 10uM. The data set is classed as cell-based. More on the design: test concentration 10 uM, cell line HepG2-A16-CD81EGFP. The conditions noted are these: human, HepG2-A16-CD81EGFP cells; read-out: INHIBITION
The method in brief:
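Uninfected HepG2-A16-CD81EGFP cells, 3 × 10^3 per well, 1536-well, plated on prespotted compound at 10 μM final, parasite-free screening media added to match infected plates; puromycin 10 μM positive, DMSO 0.5% negative; run in parallel with 48 h PbLuc assay at 37 °C, 5% CO2; viability by CellTiter-Glo luminescence, normalized to controls.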
As for `COc1ccc(C(=O)c2cnc(C(C)C)n2C)cc1`, the cytotoxicity at 10 µM is 15.5%.
As for `Cn1ncc2c1NC(=O)CC2c1ccc(Cl)cc1Cl` (stereo unspecified), the cytotoxicity at 10 µM is 59.9%.
For `O=C1CO[C@@H]2CN(S(=O)(=O)c3ccccc3)C[C@H]2N1CC1CC1`, the cytotoxicity at 10 µM was -3.1%.
For `CC[C@@H](Cn1ncc2ccccc2c1=O)NC(=O)c1ccco1` the value was 8.44%.
The figure for `CN(C(=O)c1ccccc1F)[C@@H]1CC[C@@H](O)[C@@H]1O` is -6.11%; for `CN(C)c1cc(C2CCCN(C(=O)c3ccc(=O)[nH]n3)C2)ccn1` (stereo unspecified) it is -9.04%; for `Cn1ncc(Cl)c1C(=O)N1CCc2nc3sccc3c(=O)n2CC1` it is -26.7%.
The figure for `CN(C(=O)c1ccnn1C)[C@@H]1CCC[C@@H](Oc2ccccc2)[C@@H]1O` is -35.9%; for `Cc1ccccc1CN(C)C(=O)c1cc(C2CCCN2C)ccn1` (stereo unspecified) it is -4.76%.
On to `Cc1noc2nc(C3CCCN(Cc4ccncc4)C3)cc(C(F)F)c12` (stereo unspecified), for which the cytotoxicity at 10 µM was -16.7%.
The figure for `CNC(=O)C1(c2cnccn2)CCCN1C(=O)c1c(F)cccc1F` (stereo unspecified) is -24.1%; for `Cc1csc(C(Cc2ccsc2)NC(=O)Cn2cccnc2=O)n1` (stereo unspecified) it is -22.2%.
Consider `O=C(c1ccncc1)N1CCC(Cc2cnc3[nH]ccc3c2)CC1`, for which the cytotoxicity at 10 µM was -1.86%.
For `Cc1ccccc1CNC(=O)c1ccccc1-n1cnc(CN)c1`, the cytotoxicity at 10 µM is -7.22%.
For `Cc1cn[nH]c1C1CCCCN1C(=O)CCc1c(C)n[nH]c1C` (stereo unspecified), the cytotoxicity at 10 µM is -10.5%.
Turning to `O=c1c2ccccc2nc2n1C(CSc1ccc(Cl)cc1Cl)CN2` (stereo unspecified), the cytotoxicity at 10 µM stood at 6.01%.
On to `CCN(C)S(=O)(=O)c1c(F)cc(NC(C)=O)cc1F`, for which the cytotoxicity at 10 µM is -40.7%.
As for `CC(C)c1noc(CCC(=O)Nc2cc(F)ccc2F)n1`, the cytotoxicity at 10 µM is -15.4%.
As for `CCOCCC(=O)Nc1cccc(Cl)c1COC`, the cytotoxicity at 10 µM was -3.81%.
For `CC(Nc1cccc(F)c1C#N)c1cccc(S(N)(=O)=O)c1` (stereo unspecified) the value was 12.8%; for `CN(Cc1ccccn1)C(=O)C(c1ccccc1)N1CCSCC1` (stereo unspecified), -9.71%.
In the case of `COc1c(CNC(C)c2sc(C)nc2C)c(C(C)C)nn1C` (stereo unspecified), the cytotoxicity at 10 µM came to 7.97%.
Take `Cc1cnc(C(=O)N2CCOCC2C)cn1` (stereo unspecified): the cytotoxicity at 10 µM is -3.83%.
For `COc1ccc(NC(=O)NCC(C)N2CCc3ccccc32)cc1` (stereo unspecified) the value was -2.42%; for `CCC(C)(CC(=O)OC)NC(=O)c1ccc(C(C)=O)cc1` (stereo unspecified), -4.89%.
The figure for `Clc1cccc(N2CCC(NCc3ncc[nH]3)C2)c1` (stereo unspecified) is 7.41%.
For `Cc1n[nH]cc1CNC(=O)[C@H]1CCCCN1C(=O)OC(C)(C)C` the value was -0.311%; for `CC(C)(C)c1cnc(CNCC2CCCN2c2cccnn2)o1` (stereo unspecified), -2.2%.
Regarding `Cn1cc(C(=O)N(Cc2ccco2)Cc2cccs2)ccc1=O`, the cytotoxicity at 10 µM was -0.0261%.
For `CC(C)N(Cc1ccccn1)C(=O)CCC(=O)c1ccccc1` the value was 3.33%; for `CN1CCN(S(=O)(=O)c2ccc(Cl)c(Cl)c2)c2cnccc21`, 5.57%; for `CCN1CCc2c(cccc2NC(=O)CN(C)C2CCSC2)C1` (stereo unspecified), -47%.
As for `CN(C)c1nccc(N(C)C2CCOCC2)n1`, the cytotoxicity at 10 µM worked out at 3.13%.
Consider `COc1cccc(C(=O)NC(C)CCN2CCOCC2)c1F` (stereo unspecified), for which the cytotoxicity at 10 µM is -45.2%.
The figure for `Cc1nc([C@@H]2C[C@@H]3CCN(C(=O)Cc4ccsc4)C[C@H]3O2)no1` is 1.85%.
Consider `N[C@H]1CN(C(=O)CCc2cc(Cl)no2)C[C@@H]1c1ccccc1`, for which the cytotoxicity at 10 µM was -7.03%.
For `CSCCC(=O)N1CCCN(c2ccccc2C)CC1` the value was -9.31%; for `Cc1nc(CN2CCCn3nc(CNC(=O)C4CCC4)cc3C2)co1`, 3.26%.
For `CCCc1ccc(CN2CCN(C(=O)CC(C)C)[C@@H]3CS(=O)(=O)C[C@@H]32)o1` the value was 5.31%; for `Cc1ccc2oc(=O)n(CCC(=O)N3CCC4(CN(C)C(=O)O4)C3)c2c1` (stereo unspecified), 1.66%; for `Cc1nc(CN(C)C(=O)c2cccc(CC3CCNCC3)c2)no1`, -5.56%.
Take `COc1ccc(N2CCN(C(=O)C3CN(C)C(=O)N3)CC2(C)C)cc1` (stereo unspecified): the cytotoxicity at 10 µM was 0.254%.
Take `COCCC(=O)NCc1cccnc1-n1cnc2ccccc21`: the cytotoxicity at 10 µM is -8.42%.
The figure for `CCc1noc(CN(C)C(=O)c2ccccc2-c2ncn[nH]2)n1` is 16.7%.
For `Cc1ccnc(Cn2cc(-c3cccc(C(C)N(C)C)c3)nn2)c1` (stereo unspecified), the cytotoxicity at 10 µM is 1.74%.
Regarding `CC(C)N1CCC(C(=O)N2CCCN(c3ccccc3)CC2)CC1`, the cytotoxicity at 10 µM was found to be 7.4%.
For `CCn1cc(CN(C)c2nc(C)c3ccc(S(C)(=O)=O)cc3n2)cn1` the value was 48.8%; for `N[C@H]1CN(C(=O)c2ccccc2OCCc2ccccc2)C[C@@H]1C1CC1`, -2.68%; for `O=C(NC1CCOC1)c1cccc(S(=O)(=O)NCCCc2ncc[nH]2)c1` (stereo unspecified), -2.26%.
The figure for `Cc1cnc(C(=O)N2CCCC(c3nccn3Cc3cscn3)C2)cn1` (stereo unspecified) is -7.92%; for `OC1(CN2CCCCC2)CCN(c2cc(C(F)(F)F)ccn2)C1` (stereo unspecified) it is -2.22%; for `COc1nc(C)c(C(=O)NCc2cc(N3CCOCC3)ncn2)s1` it is 12.9%.
The figure for `OCc1csc(N2CCCN(Cc3ccc(F)cc3)CC2)n1` is -2.58%; for `COc1cccc(Cn2cc(C3=CCN(CC(=O)N(C)C)CC3)cn2)c1` it is -13.1%.
Consider `CCN1CC(C(=O)N2CCN(c3nsc4ccccc34)CC2)CCC1=O` (stereo unspecified), for which the cytotoxicity at 10 µM turned out to be 16.2%.
For `O=S1(=O)COCCN1Cc1ccc(F)cc1Cl` the value was 14.7%; for `O=c1cnc2ccccc2n1CCCn1ccnc1`, -3.85%.
The figure for `CC(C)NS(=O)(=O)c1cc(C(=O)O)cc(-c2ccc3c(c2)OCCO3)c1` is -2.34%; for `O=C(CCn1ccnc1)N1CC[C@@H](c2ccc3ccccc3c2)[C@H](O)C1` it is -0.288%.
For `CC(C)Cc1ncc2c(n1)CN(c1nc3ccccc3cc1CO)C2` the value was 1.18%; for `CCN(CC)C(=O)[C@@H]1C[C@H](n2cc(-c3ccccn3)nn2)CN1`, -20.6%.
As for `O=C(N1CCC(Oc2ccncc2)CC1)C1(c2ccc(F)cc2)CC1`, the cytotoxicity at 10 µM was -7.66%.
For `Cc1cnn(CCNCc2cc(C#N)ccc2F)c1` the value was -10.1%; for `CC(C)c1nc(C2CCCN2Cc2nnc(C3CCC3)o2)no1` (stereo unspecified), -15.6%.
The figure for `Cc1nc(CNC(=O)NCC(O)c2ccc(F)cc2)cs1` (stereo unspecified) is -10.4%; for `Cn1cc(C(=O)N2CCSc3ccccc32)ccc1=O` it is -22.9%; for `O=C(NCCN1CCCC1)C1(c2ccc(Cl)cc2)CCOCC1` it is -2.16%.
Take `CCc1ccc(C(=O)N2CCCC(n3nc(C)nc3C)C2)o1` (stereo unspecified): the cytotoxicity at 10 µM was -7.8%.
The figure for `CCN(CC1CCOC1)C(=O)c1cnc2onc(C)c2c1` (stereo unspecified) is -10.4%.
For `c1ccc(-c2nc(CNCCn3cccn3)cs2)nc1` the value was -21.1%; for `CCN1CCN(C2CCN(Cc3nc(C4CC4)no3)CC2)C1=O`, -2.69%.
Regarding `COc1cccc2cc(CNC(=O)N3CCOC(C)(C)C3)oc12`, the cytotoxicity at 10 µM was -14.8%.
The figure for `CCN1CCN(C(=O)NCc2cccnc2-n2cccn2)CC1` is -7.97%; for `COc1ncccc1CNC(=O)c1ccco1` it is -8.48%; for `c1cncc(-c2noc(CN3CCCCC3Cn3cccn3)n2)c1` (stereo unspecified) it is -2.42%.
The figure for `Cc1cc(CN(C)C(=O)c2ccc(OCC(F)(F)F)nc2)no1` is -6.19%; for `Cc1nn(C)c(N(C)C)c1CNCc1ccccc1Cn1cccn1` it is -8.06%.
The figure for `Cc1cnn(CC2CCCCN2CC(=O)Nc2nc(C)cs2)c1` (stereo unspecified) is 0.109%; for `COc1ccc(CNC(=O)NCCCNS(C)(=O)=O)cc1OC` it is -10.6%.
`CC(=O)Nc1nc(C(=O)NCc2ccc(N3CCCCC3)cc2)cs1`: the cytotoxicity at 10 µM is -2.75%.
The figure for `COc1ccccc1CC(=O)NS(=O)(=O)c1ccc(C(N)=O)cc1` is -5.2%; for `Cc1cc(NC(=O)CN2CCc3cnc(C)nc3C2)on1` it is -5.33%.
`COc1ccc(-c2nc(CN3CCc4c(ncn4C)C3)cs2)cc1`: the cytotoxicity at 10 µM came to 3%.
For `Cc1cc(C(=O)NCc2ccnc(N(C)C)c2)c(C)o1` the value was -2.43%; for `CC1CCCCN1CCNC(=O)c1ccn(-c2ccc(F)cc2)n1` (stereo unspecified), -1.91%.
Regarding `CC(=O)N(Cc1noc(C)n1)C1CCN(CCOc2ccccc2)C1` (stereo unspecified), the cytotoxicity at 10 µM is -2.04%.
For `CCC(CN1CCCC1)n1cncc1-c1cnn(-c2ccccc2)c1` (stereo unspecified) the value was 5.87%; for `CC(=O)N1[C@H](Cn2cncn2)C[C@@H]2CN(Cc3ccccn3)CC[C@@H]21`, 0.732%.
The figure for `Cc1noc(C)c1S(=O)(=O)N1CCc2nc(C3CCNCC3)ncc2C1` is -22.9%; for `CC(C)(C)C(=O)N1C[C@H](c2ccsc2)[C@H]2CN(C3CCCC3)CC[C@H]21` it is 2.33%.
For `Cc1ccc(CNC(=O)CN2CCN(CC(O)C3CC3)CC2)cc1` (stereo unspecified), the cytotoxicity at 10 µM came out at 4.91%.
The figure for `Cc1ccc(CN2CCC3(CC2)OC(C(=O)N(C)C)c2ccccc23)o1` (stereo unspecified) is 4.34%.
Take `Cc1nc(CN2CCC3(CC2)NC(=O)CC3c2ccccc2)cs1` (stereo unspecified): the cytotoxicity at 10 µM came to 4.33%.
`FC1(F)CCN(Cc2ccccn2)CC12CCN(c1cnccn1)C2` (stereo unspecified): the cytotoxicity at 10 µM is -108%.
With `CN(C)C(=O)CN1C[C@H]2CC[C@@H](C1)N(Cc1ccc3nsnc3c1)C2`, the cytotoxicity at 10 µM was determined as 2.3%.
For the compound `COC(=O)Cn1c(=O)[nH]c2cn(-c3cccc(Cl)c3)c(=O)n21`, the cytotoxicity at 10 µM is -1.39%.
